Hits are enriched below; roughly 2.9% of the tested compounds scored in any of these assays.
Runt-SMMHC FRET = inhibitors of human RUNX1 Runt domain binding to CBFb-SMMHC | Cerulean-Runt/Venus-CBFb-SMMHC FRET ratio 530/480, 1 h | inhibition, % at 20 µM | AID 1434 | Q01196+Q13951 | 220,000 tested, 0.74% active;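 active = mean inhibition across duplicate retests at 20 µM reaching about 50%, limit read from the data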;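 also: 0% = DMSO wells and 100% = wells with excess untagged CBFb-SMMHC; inhibitors lower the FRET ratio by blocking Runt binding to CBFb-SMMHC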
RanGTP-Impb inh = disruptors of Ran-importin-beta complex formation – biochemical, FRET, CFP-Ran, YFP-importin-beta, homogeneous, primary screen; cell-free CFP-Ran/YFP-importin-beta FRET ratio; inhibition, % (test concentration not listed); 300,000 tested, 1.1% active; AID 2216;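 active = more than half of the replicate wells show a fall in the fluorescence ratio signal beyond about 16%, limit read from the data, passing the limit was not always enough; inconclusive = exactly half of the replicate wells pass the set limit; inactive = fewer than half of replicates pass the limit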;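 also: 0% = DMSO wells and 100% = Ran loaded with GDP instead of GTP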
Runt-CBFb FRET = inhibitors of human RUNX1 Runt domain binding to CBFb | Cerulean-Runt/Venus-CBFb FRET ratio 530/480, 1 h | inhibition, % at 20 µM | 220,000 tested, 0.46% active;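 active = inhibition over about 50% at 20 µM in the single-dose screen, limit read from the data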;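 also: 0% = DMSO wells and 100% = excess unlabeled CBFb competitor control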
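Schedule: protein complex preformed 1 h, compound exposure 1 h, room temperature, dark; test system: Cerulean-labeled Runt domain protein; amount: 100 nM per protein; buffer or medium: Tris 50 mM pH 7.5, KCl, K2SO4, 0.01% BSA; read-out: loss of energy transfer signal; detection: FRET fluorescence; controls: 5 µM unlabeled CBFb as full-inhibition high control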
PfM18AAP inh = blocks P. falciparum M18 aspartyl aminopeptidase. recombinant PfM18AAP, H-Glu-NHMec fluorogenic cleavage. inhibition, % at 7.35 µM. 290,000 tested, 1.2% active. AID 1822;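 active = inhibition above the campaign mean inhibition over all tested compounds plus 3 SD, cut at about 28% in these data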;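 also: 0% = plate median of test compound wells and 100% = 2 mM ZnCl2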
RBBP9 inhibitor = human RBBP9 hydrolase inhibition | O75884 | recombinant RBBP9, FP-Rh probe fluorescence polarization | inhibition, % at 7.94 µM | 220,000 tested, 0.2% active | AID 1515;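 active = inhibition above the campaign mean of all tested compounds plus 3 SD, cut at about 14% in these data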;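 also: plate controls were DMSO wells with RBBP9 for no effect and wells lacking RBBP9 protein for full effect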
Target sequence (O75884 whole entry, looked up): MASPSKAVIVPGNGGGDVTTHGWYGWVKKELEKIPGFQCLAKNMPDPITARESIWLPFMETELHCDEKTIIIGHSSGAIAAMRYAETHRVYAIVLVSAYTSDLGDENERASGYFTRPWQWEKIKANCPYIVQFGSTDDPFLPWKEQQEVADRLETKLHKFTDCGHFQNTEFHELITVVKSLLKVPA
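system = RBBP9 protein | input = RBBP9 at 2.5 µM in dispensed solution, before mixing | measured by = fluorescence polarization (mP), excitation 525 nm, emission 598 nm | incubation = enzyme-compound preincubation 30 min, then probe labeling 45 min, 25 °C | buffer or medium = Tris-NaCl-Pluronic buffer, pH 8.0 | compound = single dose 7.94 µM | also added = FP-Rh probe, 375 nM dispensing solution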
Hck Nef HTS = human Hck-Nef kinase inhibition | P08631 | Recombinant Hck-YEEI plus Nef, Z-Lyte FRET kinase assay | inhibition, % at 20 µM | 220,000 tested, 0.68% active;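 active = Hck-Nef kinase inhibition above about 50%, limit read from the data; inactive = inhibition below that limit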;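 also: 0% = DMSO with Hck plus Nef and 100% = Hck alone without Nef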
Hck-Nef confirm = Hck-Nef kinase inhibition, confirmation; shares compounds with Hck Nef HTS; Recombinant Hck-YEEI:Nef, Z-Lyte FRET kinase assay; calls only at 10 µM; 1,300 tested, 28% active;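 active = average inhibition of at least 50%, with Z-scores no higher than 3 in both the phospho-tyrosine peptide and fluorescence counterscreens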
* = called active by the depositor; i = inactive; ? = inconclusive; . = no result shown; + = active, no number.

SMILES	Runt-SMMHC FRET	RanGTP-Impb inh	Runt-CBFb FRET	PfM18AAP inh	RBBP9 inhibitor	Hck Nef HTS	Hck-Nef confirm
Cc1cc(-c2csc(NC(=O)c3ccc(=O)[nH]c3)n2)c(C)n1Cc1ccco1	-8	-4	20	17	3	81*	i
Cc1ccc(C(=O)Nc2cccc(C(F)(F)F)c2)cc1NC(=O)c1cnnc2ccccc12	-6	8	2	.	.	74*	i
CCOC(=O)c1sc(=S)n(C)c1NC(=O)c1ccc(F)cc1	-1	2	7	-10	-10	-1	.
CC[C@H](C)NC(=O)CCCCCn1c(=S)[nH]c2c([nH]c3ccc(OC)cc32)c1=O	0	-1	-2	-12	-10	52*	i
CCCCCCN=C(C)c1ccccc1O	-2	1	-1	7	-5	-6	.
COc1cccc2oc3cc(C#CC4(O)CCCCC4)ccc3c(=O)c12	.	2	.	-2	.	.	.
CCc1nc(SCC(=O)NC2CCCC2)c2oc3ccccc3c2n1	.	-2	.	-2	.	.	.
O=[S@]1Oc2ccccc2-c2ccccc21	.	0	.	.	.	.	.
CCOC(=O)c1cc2c(=O)n3cccc(C)c3nc2n(CC(C)C)c1=NC(=O)c1ccco1	88*	164*	10	18	-5	+	i
CN(C)c1ccc(C(=S)N2CCN(S(=O)(=O)c3ccccc3)CC2)cc1	.	7	.	7	.	.	.
Cc1ccc(S(=O)(=O)N2CCN(C(=O)CC(C)n3nc(C)c(Cl)c3C)CC2)cc1C (stereo unspecified)	.	.	.	4	.	.	.
Cc1cccc(NC(=O)Cn2c(O)c(N=NC(=O)c3ccccc3O)c3ccccc32)c1	-31	3	-13	-5	0	51*	+
CCOC(=O)c1cc2c(=O)n3cccc(C)c3nc2n(CC2CCCO2)c1=NC(C)=O (stereo unspecified)	.	22*	.	-4	1	74*	i
COc1cc(C2Nc3cccc4cccc(c34)N2)ccc1OC(C)=O	-146	-6	-23	-2	-5	5	.
Cc1nc(C)c(CC(=O)N2CCc3c([nH]c4ccccc34)C2c2ccccn2)s1 (stereo unspecified)	5	1	2	5	1	+	i
CC(Sc1nnc(-c2ccco2)n1C)C(=O)Nc1nccs1 (stereo unspecified)	.	1	.	.	.	.	.
C=CCN(CC=C)C(=O)c1cccc(OC2CCN(CC(C)(C)C)CC2)c1	.	?	.	-8	.	.	.
Fc1cccc(/C=N/Nc2ncnc3nc[nH]c23)c1	-6	2	0	30*	-5	65*	+
CCc1ccc(-c2cn3nc(-c4ccccc4)cnc3n2)cc1	12	21*	2	4	-2	4	.
CCCCC1=CC2=CC(=O)C(C)(OC(=O)CCc3ccccc3)C(=O)C2=CO1 (stereo unspecified)	48	-18	3	.	.	67*	+
CCOC(=O)c1cc2c(=O)n3cccc(C)c3nc2n(Cc2ccccc2Cl)c1=N	65*	.	126*	.	.	.	.
CN(C)S(=O)(=O)c1ccc(N2CCCC2)c(C(=O)NC2CCC(O)CC2)c1 (stereo unspecified)	.	-3	.	.	.	.	.
CCN(CC)C(=O)c1cc2c(=O)n3cccc(C)c3nc2n1C	2	-4	3	1	-6	46	.
CNNC(=S)Nc1cccc(C(F)(F)F)c1	3	2	1	29*	1	9	.
CCCC1NC(C(=O)O)Cc2c1[nH]c1ccccc21 (stereo unspecified)	.	11	.	22	.	.	.
SMILES	Runt-SMMHC FRET	RanGTP-Impb inh	Runt-CBFb FRET	PfM18AAP inh	RBBP9 inhibitor	Hck Nef HTS	Hck-Nef confirm
COC(=O)Cc1cc(=O)n2[nH]c(SC)nc2n1	-1	?	0	-2	6	-1	.
NS(=O)(=O)c1ccc(NC(=O)/C=C/c2cn(-c3ccccc3)nc2-c2cccc(Cl)c2)cc1	-13	4	-3	3	-28	90*	i
OCCCNc1cc(-c2ccnc(Nc3cccc(Cl)c3)n2)ccn1	3	-3	1	.	.	85*	+
Cc1ccc(NC(=O)Cn2c(O)c(N=NC(=O)c3cc([N+](=O)[O-])ccc3O)c3ccccc32)cc1	-21	-1	-11	-2	4	68*	+
COc1cccc(/C=N/NC(=O)Cn2nc([N+](=O)[O-])cc2C)c1	-4	-4	1	-8	12	8	.
N#Cc1c(NC(=O)CN2CCN(S(=O)(=O)c3ccc4c(c3)OCCO4)CC2)sc2c1CCC2	-8	2	-3	-12	-7	53*	i
Cc1cc(C(=O)COC(=O)c2cc(O)c3ccccc3c2O)c(C)n1CC1CCCO1 (stereo unspecified)	-30	.	4	8	9	93*	i
COc1ccc(/C=N/N2CCN(c3ccccc3OC)CC2)cc1OC	43	5	-2	0	-4	-2	.
O=C(N/N=C/c1ccc(-c2ccc(Cl)c(C(=O)O)c2)o1)c1cc2c(ccc3ccccc32)o1	80*	8	13	-5	2	72*	+
O=C(Nc1nn[nH]n1)c1cc(-c2ccc(Cl)c(Cl)c2Cl)nc2ccccc12	-3	3	2	-2	-3	119*	i
CN1C(=O)S/C(=C/c2ccc(OCc3cccc(C(=O)O)c3)cc2)C1=O	.	0	.	2	.	.	.
Cc1cccc(NC(=O)c2ccc(Cl)c(S(=O)(=O)N3CCCCC3)c2)n1	.	-5	.	.	.	.	.
CC(=O)N1c2ccc(S(=O)(=O)NCC3CCC(C(=O)N4CCCC(C)C4)CC3)cc2CC1C (stereo unspecified)	.	0	.	8	.	.	.
Oc1oc(-c2ccccc2)nc1/C=N/c1nccs1	-7	-1	-2	2	0	1	.
COc1cc(C2NC(=O)NC(C)=C2C(=O)OCc2ccc(C)cc2)cc(OC)c1O (stereo unspecified)	2	66*	-3	15	-5	0	.

Assay outcomes: PubChem, several laboratories
